For data set [1], the system named is Trypanosoma cruzi. The data set is described as follows: Inhibition of Trypanosoma cruzi recombinant trans-sialidase at 1 mM after 10 mins by MUNANA continuous fluorimetric assay. The method, boiled down: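 Recombinant His-tagged 70 kDa TcTS, truncated to drop the C-terminal repeats and keep the catalytic N-terminal domain. Enzyme and inhibitor were preincubated 10 min at 26 °C in phosphate buffer pH 7.4. MuNANA (assay concentration 0.1 mM) was then added, and released methylumbelliferone fluorescence was read after 10 min (ex 360, em 460 nm). Run in duplicate.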

Data set [2] can be described thus: Cytotoxicity against mouse splenocytes after 24 hrs using propidium iodide staining by FACS analysis. Type of data set: cell-based. The following applies: splenocyte. The method, boiled down:
(§1)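 Spleen cells from C57BL/6 mice were mechanically dissociated and given red-cell lysis for 4 min in Tris-HCl pH 7.5/NH₄Cl. They were plated at 5 × 10⁵ cells/well with test compounds (maximum 0.25 mM for less soluble ones) for 24 h at 37 °C, 5% CO₂. 0.5% Tween 20 was the death control. Cells were stained with 10 µg/mL propidium iodide.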
In general terms: A flow cytometer gives signals particle by particle.

Data set [3] relates to Trypanosoma cruzi. The data set is described as follows: Inhibition of Trypanosoma cruzi recombinant trans-sialidase at 0.5 mM after 10 mins by MUNANA continuous fluorimetric assay. The method, boiled down: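 Same His-tagged truncated recombinant TcTS (catalytic N-terminal domain) in phosphate buffer pH 7.4. Samples were dissolved in water with 0.6% DMSO and tested at 0.5 mM. Preincubation was 10 min at 26 °C, then 0.1 mM MuNANA was added. Mu fluorescence was read at 10 min (ex 360, em 460 nm), in duplicate.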

The test system of data set [4] is Trypanosoma cruzi. The experiment in a line: Antitrypanosomal activity against Trypanosoma cruzi Y at < 100 uM after 24 hrs. Type of data set: functional, organism-based. Put shortly:
(§2)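 Y-strain trypomastigotes from LLC-MK₂ cultures, 6.5 × 10⁶ parasites/ml in RPMI with 10% FBS. Exposure included 750, 500, 250 and 100 µM at 37 °C, 5% CO₂. Poorly water-soluble compounds needed 0.6% DMSO and were capped at 0.75 mM. Benznidazole was the reference drug. Viability was measured by counting motile forms after 24 h.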

Data set [5] can be described thus: Cytotoxicity against mouse splenocytes at 50 to 100 uM after 24 hrs using propidium iodide staining by FACS analysis. It is filed as cell-based. Particulars: splenocyte. The method, boiled down:
as §1

In data set [6] the test system is Trypanosoma cruzi. The experiment in a line: Antitrypanosomal activity against Trypanosoma cruzi Y at > 100 uM after 24 hrs. It is filed as functional. Put shortly: as §2
Setting [7] is: in the assay text read “in the low 100s of uM range” for “at < 100 uM”.

The inhibition is how much of the control response was suppressed.

Active and inactive are the calls of the source. The calls are words filed in the database; no cut-off is given here.

With `CCC(O)c1cn(C[C@H]2O[C@@H](OC)[C@H](O)[C@@H](O)[C@H]2O)nn1` (mixture of isomers), the inhibition in the data set with Trypanosoma cruzi [1] is 29%. The Activity entry in data set [2] is “Non-toxic”.

Take `CO[C@@H]1O[C@H](Cn2cc(Cc3ccccc3)nn2)[C@H](O)[C@H](O)[C@H]1O`: the inhibition in the data set on Trypanosoma cruzi [1] stood at 29%.

Consider `CO[C@@H]1O[C@H](Cn2cc(-c3ccccn3)nn2)[C@H](O)[C@H](O)[C@H]1O`, for which the inhibition in the data set on Trypanosoma cruzi [1] amounted to 14%.

In the case of `O=C(O)CCCc1cn([C@@H]2O[C@H](CO)[C@H](O)[C@H](O)[C@H]2O)nn1`, the inhibition in the data set with Trypanosoma cruzi [1] amounted to 10%.

On to `CO[C@@H]1O[C@H](Cn2cc(-c3ccc(Br)cc3)nn2)[C@H](O)[C@H](O)[C@H]1O`, for which the inhibition in the data set on Trypanosoma cruzi [3] was 3%. Besides, the Activity entry in data set [2] is recorded as “Toxic”.

Regarding `CO[C@@H]1O[C@H](Cn2cc(-c3ccccc3N)nn2)[C@H](O)[C@H](O)[C@H]1O`, in the data set on Trypanosoma cruzi [1], the inhibition is 24%.

With `CO[C@@H]1O[C@H](Cn2cc(-c3ccc(C(F)(F)F)cc3)nn2)[C@H](O)[C@H](O)[C@H]1O`, in the data set on Trypanosoma cruzi [3], the inhibition was found to be 10%. Besides, the result in the data set on Trypanosoma cruzi [4] (setting [7]) was Active. Moreover, the Activity in data set [5] is given as 50%; in data set [2] it was “Toxic”.

Regarding `OC[C@H]1O[C@@H](n2cc(-c3ccc(Br)cc3)nn2)[C@H](O)[C@@H](O)[C@H]1O`, in the data set on Trypanosoma cruzi [3], the inhibition entry is “inactive”. The results for the Activity in data set [5] and in data set [2] were 50% and “Active”, respectively.

In the case of `OC[C@H]1O[C@@H](n2cc(-c3ccccn3)nn2)[C@H](O)[C@@H](O)[C@H]1O`, in the data set with Trypanosoma cruzi [1], the inhibition came to 13%. In addition, in data set [2], the Activity entry was “Non-toxic”.

As to `CO[C@@H]1O[C@H](Cn2cc(CO)nn2)[C@H](O)[C@H](O)[C@H]1O`, in the data set on Trypanosoma cruzi [1], the inhibition stood at 28%.

On to `CO[C@@H]1O[C@H](Cn2cc(CCCC(=O)O)nn2)[C@H](O)[C@H](O)[C@H]1O`, for which, in the data set on Trypanosoma cruzi [1], the inhibition result is “inactive”.

Consider `OC[C@H]1O[C@@H](n2cc(-c3ccccc3Br)nn2)[C@H](O)[C@@H](O)[C@H]1O`, for which, in the data set on Trypanosoma cruzi [1], the inhibition is 33%.

On to `OC[C@H]1O[C@@H](n2cc(-c3cccc(C(F)(F)F)c3)nn2)[C@H](O)[C@@H](O)[C@H]1O`, for which the inhibition with Trypanosoma cruzi [1] was found to be 31%.

For `CO[C@@H]1O[C@H](Cn2cc(-c3ccccc3C(F)(F)F)nn2)[C@H](O)[C@H](O)[C@H]1O`, in the data set on Trypanosoma cruzi [1], the inhibition was 11%.

Consider `CCC(O)c1cn([C@@H]2O[C@H](CO)[C@H](O)[C@H](O)[C@H]2O)nn1` (single isomer, unassigned), for which, in the data set on Trypanosoma cruzi [1], the inhibition turned out to be 13%.

Take `OCCCc1cn([C@@H]2O[C@H](CO)[C@H](O)[C@H](O)[C@H]2O)nn1`: in the data set with Trypanosoma cruzi [1], the inhibition came to 27%.

Consider `CO[C@@H]1O[C@H](Cn2cc(CC(C)O)nn2)[C@H](O)[C@H](O)[C@H]1O` (mixture of isomers), for which, in the data set with Trypanosoma cruzi [1], the inhibition turned out to be 10%.

As to `COC(=O)c1cn([C@@H]2O[C@H](CO)[C@H](O)[C@H](O)[C@H]2O)nn1`, the inhibition with Trypanosoma cruzi [1] was 28%.

On to `OC[C@H]1O[C@@H](n2cc(CCc3ccccc3)nn2)[C@H](O)[C@@H](O)[C@H]1O`, for which the inhibition in the data set with Trypanosoma cruzi [1] stood at 16%. The Activity entry in data set [2] is “Toxic”.

For the compound `CO[C@@H]1O[C@H](Cn2cc(CCc3ccccc3)nn2)[C@H](O)[C@H](O)[C@H]1O`, in the data set with Trypanosoma cruzi [1], the inhibition came out at 14%.

As for `CO[C@@H]1O[C@H](Cn2cc(CCCO)nn2)[C@H](O)[C@H](O)[C@H]1O`, the inhibition in the data set on Trypanosoma cruzi [1] amounted to 24%. In addition, the Activity result in data set [2] was “Non-toxic”.

Regarding `OC[C@H]1O[C@@H](n2cc(-c3ccc(C(F)(F)F)cc3)nn2)[C@H](O)[C@@H](O)[C@H]1O`, the inhibition in the data set with Trypanosoma cruzi [3] was 9%. For the same compound, the Activity result in data set [2] is “Toxic”.

As for `CC(O)Cc1cn([C@@H]2O[C@H](CO)[C@H](O)[C@H](O)[C@H]2O)nn1` (single isomer, unassigned), in the data set with Trypanosoma cruzi [1], the inhibition is 14%.

As to `CO[C@@H]1O[C@H](Cn2cc(COCC3CO3)nn2)[C@H](O)[C@H](O)[C@H]1O` (mixture of isomers), in the data set on Trypanosoma cruzi [1], the inhibition came out at 25%.

For the compound `CC(=O)N[C@H]1[C@H]([C@H](O)[C@H](O)CO)OC(C(=O)O)=C[C@@H]1O`, the inhibition with Trypanosoma cruzi [1] stood at 33%.

In the case of `CO[C@@H]1O[C@H](Cn2cc(-c3ccccc3)nn2)[C@H](O)[C@H](O)[C@H]1O`, the inhibition in the data set on Trypanosoma cruzi [1] came out at 14%.

With `COC(=O)c1cn(C[C@H]2O[C@@H](OC)[C@H](O)[C@@H](O)[C@H]2O)nn1`, the inhibition in the data set on Trypanosoma cruzi [1] is 30%.

Regarding `OCCCCc1cn([C@@H]2O[C@H](CO)[C@H](O)[C@H](O)[C@H]2O)nn1`, the inhibition in the data set on Trypanosoma cruzi [1] was 26%.

Take `CO[C@@H]1O[C@H](Cn2cc(CCCCO)nn2)[C@H](O)[C@H](O)[C@H]1O`: the inhibition in the data set with Trypanosoma cruzi [1] stood at 27%.

Consider `CO[C@@H]1O[C@H](Cn2cc(-c3cccc(C(F)(F)F)c3)nn2)[C@H](O)[C@H](O)[C@H]1O`, for which the inhibition in the data set on Trypanosoma cruzi [1] worked out at 3%.

In the case of `O=C1c2ccccc2C(=O)N1Cc1cn([C@@H]2O[C@H](CO)[C@H](O)[C@H](O)[C@H]2O)nn1`, in the data set on Trypanosoma cruzi [1], the inhibition was determined as 25%.

With `Cc1ncc(COP(=O)(O)O)c(C=O)c1O`, the inhibition in the data set on Trypanosoma cruzi [1] came out at 65%.

Take `CO[C@@H]1O[C@H](Cn2cc(CN3C(=O)c4ccccc4C3=O)nn2)[C@H](O)[C@H](O)[C@H]1O`: the inhibition in the data set with Trypanosoma cruzi [3] was determined as 11%.

`CO[C@@H]1O[C@H](Cn2cc(-c3cccnc3)nn2)[C@H](O)[C@H](O)[C@H]1O`: in the data set with Trypanosoma cruzi [1], the inhibition turned out to be 20%.

As for `CO[C@@H]1O[C@H](Cn2cc(-c3ccc(N)cc3)nn2)[C@H](O)[C@H](O)[C@H]1O`, in the data set on Trypanosoma cruzi [1], the inhibition turned out to be 34%.

For the compound `OC[C@H]1O[C@@H](n2cc(Cc3ccccc3)nn2)[C@H](O)[C@@H](O)[C@H]1O`, the inhibition with Trypanosoma cruzi [1] stood at 37%. In addition, the Activity in the data set on Trypanosoma cruzi [6] was 50%; in data set [5] it was 50%; in data set [2] it was “Active”.

As for `CN(Cc1ccccc1)Cc1cn([C@@H]2O[C@H](CO)[C@H](O)[C@H](O)[C@H]2O)nn1`, in the data set on Trypanosoma cruzi [1], the inhibition came to 22%.

For the compound `Nc1ccc(-c2cn([C@@H]3O[C@H](CO)[C@H](O)[C@H](O)[C@H]3O)nn2)cc1`, the inhibition in the data set on Trypanosoma cruzi [1] was 19%. Also, the result in the data set with Trypanosoma cruzi [4] (setting [7]) was Active. Also, the Activity result in data set [2] is listed as “Non-toxic”.

For the compound `OC[C@H]1O[C@@H](n2cc(-c3ccccc3C(F)(F)F)nn2)[C@H](O)[C@@H](O)[C@H]1O`, in the data set on Trypanosoma cruzi [1], the inhibition came out at 14%.

With `OC[C@H]1O[C@@H](n2cc(-c3cccnc3)nn2)[C@H](O)[C@@H](O)[C@H]1O`, in the data set with Trypanosoma cruzi [3], the inhibition turned out to be 15%. The Activity is 50% in data set [5] and “Toxic” in data set [2].

With `OCc1cn([C@@H]2O[C@H](CO)[C@H](O)[C@H](O)[C@H]2O)nn1`, the inhibition in the data set with Trypanosoma cruzi [1] was found to be 11%.

Consider `CO[C@@H]1O[C@H](Cn2cc(-c3ccccc3Br)nn2)[C@H](O)[C@H](O)[C@H]1O`, for which the inhibition with Trypanosoma cruzi [1] was 29%.

Regarding `CO[C@@H]1O[C@H](Cn2cc(CN(C)Cc3ccccc3)nn2)[C@H](O)[C@H](O)[C@H]1O`, the inhibition with Trypanosoma cruzi [1] stood at 17%. The outcome in the data set on Trypanosoma cruzi [4] was Active. Moreover, the Activity result in data set [2] is “Non-toxic”.

As to `Nc1ccccc1-c1cn([C@@H]2O[C@H](CO)[C@H](O)[C@H](O)[C@H]2O)nn1`, the inhibition in the data set with Trypanosoma cruzi [1] was 30%. Also, the Activity result in data set [2] is on record as “Non-toxic”.

As to `OC[C@H]1O[C@@H](n2cc(-c3ccccc3)nn2)[C@H](O)[C@@H](O)[C@H]1O`, the inhibition in the data set on Trypanosoma cruzi [1] stood at 15%.

For `OC[C@H]1O[C@@H](n2cc(COCC3CO3)nn2)[C@H](O)[C@@H](O)[C@H]1O` (mixture of isomers), in the data set with Trypanosoma cruzi [1], the inhibition was determined as 27%. The Activity entry in data set [2] was “Non-toxic”.

These data come from ChEMBL document CHEMBL1156196, “'Click chemistry' synthesis of a library of 1,2,3-triazole-substituted galactose derivatives and their evaluation against Trypanosoma cruzi and its cell surface trans-sialidase” (Bioorg Med Chem, 2010).
